Structures are written as SMILES.

The target of assay [1] is α4β3δ GABAAR (Homo sapiens, UniProt O14764+P28472+P48169). Kind of assay: whole-cell patch clamp electrophysiology on the α4β3δ cell line. The following applies: for receptors gated, % of total receptors gated by 10 mM GABA + 30 μM Etomidate: 10 mM each ligand, 2 s first pulse of two-pulse protocol, mean ± SD; for Hill coefficient: Hill plot of normalized peak amplitude against agonist concentration. The format is cell-based. (In general: Patch clamp records ionic current or voltage across a cell membrane.)

The next assay deals with α4β3 GABAAR (Homo sapiens, UniProt P28472+P48169). Nature of the assay: whole-cell patch clamp electrophysiology on α4β3 cells. The format is cell-based. The following applies: for enhancement of GABA current by histamine: 300 μM histamine with 100 nM GABA. The gist of the method: (§1)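 Cells on coverslips were induced with tetracycline (2 μg/ml, 28–32 h); β3δ cells were the β3 line transiently transfected with δ. Whole-cell clamp at –50 mV, 20–22 °C, pH 7.4 bath, KCl/Mg-ATP pipette. […] One-way ANOVA.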

The target in the next assay is T1, β3 GABAAR (Homo sapiens, UniProt P28472).
T1 sequence (P28472 26-473): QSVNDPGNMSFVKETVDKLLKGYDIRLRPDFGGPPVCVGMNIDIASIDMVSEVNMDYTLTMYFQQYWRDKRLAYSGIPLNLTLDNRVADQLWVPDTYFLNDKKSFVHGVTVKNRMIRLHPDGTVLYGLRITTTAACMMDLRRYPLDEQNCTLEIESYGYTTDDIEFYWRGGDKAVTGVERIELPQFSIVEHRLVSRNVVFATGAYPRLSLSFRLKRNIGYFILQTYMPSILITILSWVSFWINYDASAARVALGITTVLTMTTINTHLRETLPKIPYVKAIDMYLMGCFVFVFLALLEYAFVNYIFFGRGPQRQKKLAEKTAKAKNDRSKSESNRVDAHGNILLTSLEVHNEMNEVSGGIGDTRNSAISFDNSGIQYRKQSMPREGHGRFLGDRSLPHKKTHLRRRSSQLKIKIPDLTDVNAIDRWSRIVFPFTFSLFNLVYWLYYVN
Kind of assay: whole-cell patch clamp electrophysiology on β3 cells. To be noted: for enhancement of GABA current by histamine: 300 μM histamine with 100 nM GABA. The format is cell-based. The method in brief:
as §1

A further assay concerns the target T2, β3δ GABAAR (Homo sapiens, UniProt O14764+P28472).
T2 sequence (P28472 26-473): T1 sequence (P28472 26-473)
T2 sequence (O14764 17-452 limits assumed): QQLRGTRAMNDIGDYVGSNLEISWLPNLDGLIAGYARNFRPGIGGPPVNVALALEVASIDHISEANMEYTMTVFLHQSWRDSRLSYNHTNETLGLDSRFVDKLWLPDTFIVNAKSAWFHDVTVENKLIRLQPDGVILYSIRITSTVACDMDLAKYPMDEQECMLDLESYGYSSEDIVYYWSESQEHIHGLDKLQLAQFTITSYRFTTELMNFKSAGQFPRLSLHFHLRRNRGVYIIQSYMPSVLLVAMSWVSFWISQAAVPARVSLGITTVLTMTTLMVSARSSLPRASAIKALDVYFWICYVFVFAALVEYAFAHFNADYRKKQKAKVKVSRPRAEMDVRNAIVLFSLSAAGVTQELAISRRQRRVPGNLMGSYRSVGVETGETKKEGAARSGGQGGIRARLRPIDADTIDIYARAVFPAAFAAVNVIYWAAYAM
Nature of the assay: whole-cell patch clamp electrophysiology on β3δ cells. The following applies: for enhancement of GABA current by histamine: 300 μM histamine with 100 nM GABA. Format: cell-based. The gist of the method:
as §1

Another assay concerns the target α4β3γ2 GABAAR (Homo sapiens, UniProt P18507+P28472+P48169). Kind of assay: radioligand assay, competition with pre-bound [3H]Ro15-4513, α4β3γ2 cell pool. To be noted: membranes from α4β3γ2 cell pool. The format is binding.
The target of another assay is α1β3γ2 GABAAR (Homo sapiens, UniProt P14867+P18507+P28472). Nature of the assay: radioligand assay, competition with pre-bound [3H]Ro15-4513, α1β3γ2 cell line. To be noted: membranes from α1β3γ2 cell line. The format is binding.
The test system of assay [2] is α4β3δ GABAAR. To be noted: cited from earlier work.

With `NCCCC(=O)O` [GABA, γ-aminobutyric acid], the “activation of currents by GABA” value is reported as “robustly activates currents” on α4β3δ GABAAR [1] (100 nM GABA) and “barely” at α4β3 GABAAR (100 nM GABA). The “receptors gated, % of total receptors gated by 10 mM GABA + 30 μM Etomidate” value at α4β3δ GABAAR [1] stood at 15.0 ± 6.0%. The “time for deactivating current to reach 50% of its original value” on α4β3δ GABAAR [1] (200 ms pulse of 10 μM GABA in the absence of histamine) is 2.7 ± 0.7 s. For the same compound, the Hill coefficient (as a rule, a measure of the steepness of the concentration-response curve) on α4β3δ GABAAR [1] worked out at 0.9. For the same compound, the “gating by GABA” value is “not gated” at β3 GABAAR (200 μM GABA, 8 s pulse) and “not gated” on β3δ GABAAR (200 μM GABA, 8 s pulse).

As to `CCOC(=O)c1ncn2c1CN(C)C(=O)c1cc(N=[N+]=[N-])ccc1-2` [Ro15-4513], the “effect on GABA currents” value at α4β3δ GABAAR [1] (whole-cell electrophysiology recordings, α4β3δ cell line) is given as “little effect”. Moreover, the “binding of Ro15-4513” value on α4β3γ2 GABAAR and on α1β3γ2 GABAAR was “binds” in each case.

Turning to `NCCc1c[nH]cn1` [histamine], the “fast and slow time constants of deactivation” value at α4β3δ GABAAR [1] (10 μM GABA pulse in the presence of 100 μM histamine, P = 0.03) is recorded as “decreased significantly”. The “fraction of receptors with slow deactivation” value at α4β3δ GABAAR [1] (10 μM GABA pulse in the presence of 100 μM histamine, P = 0.04) is recorded as “increased”. Also, the “enhancement of GABA current by histamine” value on α4β3δ GABAAR [1] (300 μM histamine with 100 nM GABA) is listed as “robustly enhances”; at α4β3 GABAAR it was “Only modest responses”; at α4β3 GABAAR (listed as Histamine), “only modestly”; on β3 GABAAR, “Only modest responses”; at β3 GABAAR (listed as Histamine), “only modestly”; on β3δ GABAAR, “Only modest responses”. Besides, at β3δ GABAAR (listed as Histamine), the “enhancement of GABA current by histamine” value is on record as “only modestly”. Also, on α4β3δ GABAAR [1], the “receptors gated, % of total receptors gated by 10 mM GABA + 30 μM Etomidate” value is 50.2 ± 11.0%. Besides, the “time for deactivating current to reach 50% of its original value” at α4β3δ GABAAR [1] (200 ms pulse of 10 μM GABA in the presence of 100 μM histamine) worked out at 1.0 ± 0.4 s. Further, on α4β3δ GABAAR [1] (200 ms pulse of 10 μM GABA, pre-application of 100 μM histamine, n = 4 cells), the “decrease in peak current amplitude of the deactivating currents” value was found to be 74.5 ± 11.9%. At α4β3δ GABAAR [1], this compound registered a Hill coefficient of 1.1. In addition, the “deactivation of currents following a brief pulse of 10 μM GABA” value at α4β3δ GABAAR [1] (continuous presence of 100 μM histamine) was “accelerated”. Besides, the “efficacy of histamine relative to GABA” value on α4β3δ GABAAR [1] (whole-cell currents) was 3 fold.

On to `Oc1noc2c1CCNC2` [THIP, 4,5,6,7-tetrahydroisoxazolo[5,4-c]pyridin-3-ol], for which the “potency and efficacy at α4β3δ relative to other receptors subtypes” value in the assay on α4β3δ GABAAR [2] is “higher potency and supramaximal efficacy”.
